Measured values gathered from unrelated publications.
Lines come from different studies, so protocols differ.
Target: Focal adhesion kinase 1 (PTK2, Homo sapiens, UniProt Q05397)

Structure (SMILES)	test	setting	remaining binding [%]
COc1cccc(CNC(=O)c2nc3scc(COCc4ccc(C(=O)O)cc4)c3c(=O)[nH]2)c1	cell-free assay, competition with immobilised ligand	1 µM	100
C=CC(=O)N1CCC(C(=O)NCC(=O)N2CCN(c3nc(-c4cnc(N)nc4C(F)F)nc(N4CCOCC4)n3)CC2)CC1	binding, competition with immobilised ligand	1 µM	100
CC(C)(C)c1ccc(-c2nc(CBr)nn2-c2cccc(O)c2)cc1	cell-free assay, competition with immobilised ligand	10 µM	88
c1ccc(N2CCN(Cc3nc4ccccc4[nH]3)CC2)nc1	binding, competition with immobilised ligand	1 µM	86
O=C(Nc1c[nH]nc1C(=O)NC1CCNCC1)c1cc(F)cc(F)c1	binding, competition with immobilised ligand	1 µM	91
O=C(c1ccc(Nc2nccc(-c3cc4ccccc4s3)n2)cc1)N1CCC(N2CCCC2)CC1	binding, competition with immobilised ligand	1 µM	81
C[C@@H]1CCN(c2nccc(-c3cnn4ncccc34)n2)C1	binding	1 µM	100
COc1cnc(Nc2cccc(S(N)(=O)=O)c2)nc1N1CCN(c2ccccc2)CC1	binding, competition with immobilised ligand	1 µM	100
C[C@@H](c1ccc(-n2cnc3c(N)ncnc32)cc1)N1CCc2nn(C)c(Cc3ccccc3)c2C1=O	binding, competition with immobilised ligand	0.1 µM	87
O=C(NCc1ncc(C(F)(F)F)cc1Cl)c1ccc2c(c1)C1(CCS(=O)(=O)CC1)[C@@H](C1CC1)N2S(=O)(=O)c1ccc(F)cc1	cell-free assay, competition with immobilised ligand	1 µM	95
O=C(NCCCN1CCOCC1)c1ccc(Nc2ncc(Cl)c(-c3ccc(Cl)s3)n2)cc1	binding, competition with immobilised ligand	1 µM	8.1
c1cnn2ncc(-c3ccnc(N4CCC45COC5)n3)c2c1	binding	1 µM	99
Cc1cnc(Nc2ccc(C(=O)N3CCC(N4CCCC4)CC3)cc2)nc1-c1cc2ccccc2s1	binding, competition with immobilised ligand	1 µM	100
O=C(NS(=O)(=O)c1ccc(NCC2CCOCC2)c([N+](=O)[O-])c1)c1ccc(N2CCN(Cc3ccc(C(F)(F)F)cc3-c3ccc(Cl)cc3)CC2)cc1Oc1cnc2[nH]ccc2c1	cell-free assay, competition with immobilised ligand	1 µM	100
CN(CCCC(F)(F)F)c1nccc(-c2cnn3ncccc23)n1	binding	1 µM	100
CNC(=O)[C@@H]1CC[C@@H](n2c(-c3ccc4cnccc4c3)nc3ccc(C(=O)NCc4cccc(C(N)=O)c4)cc32)C1	binding, competition with immobilised ligand	1 µM	92
Cc1c(C(=O)O)cc(-c2ccc(C3CCNCC3)cc2)c2ccc(-c3ccc(C(F)(F)F)cc3)cc12	binding, competition with immobilised ligand	1 µM	100
CC1CCCN1c1nccc(-c2cnn3ncccc23)n1 (stereo not shown)	binding	1 µM	100
COc1cc(-c2cn(C3CCc4ccccc4N(CC(F)(F)F)C3=O)nn2)ccc1-n1ccc(C)n1 (stereo not shown)	cell-free assay, competition with immobilised ligand	1 µM	100
C[C@@H]1CN(c2ccc3ncc(-c4ccc5[nH]nc(C6CC6)c5c4)n3n2)C[C@H](C)O1	binding, competition with immobilised ligand	50 nM	98
CCOCCn1cc(C(=O)Nc2ccc(-n3nc(-c4cccnc4)cc3C(F)(F)F)cn2)ccc1=O	cell-free assay, competition with immobilised ligand	1 µM	100
CN(C)c1nccc(-c2cnn3ncccc23)n1	binding	1 µM	79
